Test results as given in ChEMBL document CHEMBL1649256, “Comparison of assessment of oxygen consumption, Etest, and CLSI M38-A2 broth microdilution methods for evaluation of the susceptibility of Aspergillus fumigatus to posaconazole” (2009).
Values after ≈ are worked out from the molar mass of the structure shown.

Key:
Format in all cases: functional
Aspergillus fumigatus [1] = assay: Antimicrobial activity against Aspergillus fumigatus isolate 43 by CLSI M38-A2 broth microdilution method
Aspergillus fumigatus [2] = assay: Antimicrobial activity against Aspergillus fumigatus isolate 14 after 48 hrs by Etest; details: isolate 14, 48 h
In short: (§1)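 Posaconazole Etest strips placed on RPMI 1640 agar with 2% glucose, pH 7.0, and run per the strip maker's instructions. Incubation at 35°C, with the MIC read at 24 h and at 48 h.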

Aspergillus fumigatus [3] = assay: Antimicrobial activity against Aspergillus fumigatus isolate 16 after 48 hrs by Etest; details: isolate 16, 48 h; in short: as §1
Aspergillus fumigatus [4] = assay: Antimicrobial activity against Aspergillus fumigatus isolate 32 after 48 hrs by Etest; details: isolate 32, 48 h
In short: (§2)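 Posaconazole Etest strips on RPMI 1640 agar with 2% glucose, pH 7.0, run per the strip maker's instructions. Incubated at 35°C. MIC read at 24 h and at 48 h, matching the time in each line.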

Aspergillus fumigatus [5] = assay: Antimicrobial activity against Aspergillus fumigatus isolate 39 by oxygen consumption method
In short: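 Conidial suspension in RPMI 1640 broth, tested at two posaconazole levels (0.25 and 2 μg/ml). Agitated for 12 h at 37°C in a biological oxygen monitor. MIC derived from continuous monitoring and quantification of the available oxygen.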

Aspergillus fumigatus [6] = assay: Antimicrobial activity against Aspergillus fumigatus isolate 44 by CLSI M38-A2 broth microdilution method
Aspergillus fumigatus [7] = assay: Antimicrobial activity against Aspergillus fumigatus isolate 24 after 24 hrs by Etest; details: isolate 24, 24 h
In short: (§3)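 Etest strips on RPMI 1640 agar with 2% glucose, pH 7.0, run per manufacturer's instructions. Incubated at 35°C; MIC read at 24 h.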

Aspergillus fumigatus [8] = assay: Antimicrobial activity against Aspergillus fumigatus isolate 21 by CLSI M38-A2 broth microdilution method
In short: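 Reference broth microdilution per CLSI M38-A2. MIC read as absence of visible growth at 48 h. C. parapsilosis ATCC 22019 and C. krusei ATCC 6258 QC strains run in each test session.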

Aspergillus fumigatus [9] = assay: Antimicrobial activity against Aspergillus fumigatus isolate 19 after 48 hrs by Etest; details: isolate 19, 48 h; in short: as §1
Aspergillus fumigatus [10] = assay: Antimicrobial activity against Aspergillus fumigatus isolate 48 after 24 hrs by Etest; details: isolate 48, 24 h
Aspergillus fumigatus [11] = assay: Antimicrobial activity against Aspergillus fumigatus isolate 17 by CLSI M38-A2 broth microdilution method
In short: (§4)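 Posaconazole broth microdilution follows CLSI M38-A2. The MIC is the lowest concentration with no visible growth at 48 h. Candida parapsilosis ATCC 22019 and Candida krusei ATCC 6258 were included as QC strains in every run.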

Aspergillus fumigatus [12] = assay: Antimicrobial activity against Aspergillus fumigatus isolate 50 after 24 hrs by Etest; details: isolate 50, 24 h
Aspergillus fumigatus [13] = assay: Antimicrobial activity against Aspergillus fumigatus isolate 28 after 24 hrs by Etest; details: isolate 28, 24 h; in short: as §3
Aspergillus fumigatus [14] = assay: Antimicrobial activity against Aspergillus fumigatus isolate 10 by CLSI M38-A2 broth microdilution method; in short: as §4
Aspergillus fumigatus [15] = assay: Antimicrobial activity against Aspergillus fumigatus isolate 41 after 48 hrs by Etest; details: isolate 41, 48 h; in short: as §2
Aspergillus fumigatus [16] = assay: Antimicrobial activity against Aspergillus fumigatus isolate 12 by CLSI M38-A2 broth microdilution method; in short: as §4
Aspergillus fumigatus [17] = assay: Antimicrobial activity against Aspergillus fumigatus isolate 33 after 48 hrs by Etest; details: isolate 33, 48 h; in short: as §2

Q: Which MIC (Aspergillus fumigatus [1]) does the source give for `CC[C@@H]([C@H](C)O)n1ncn(-c2ccc(N3CCN(c4ccc(OC[C@@H]5CO[C@@](Cn6cncn6)(c6ccc(F)cc6F)C5)cc4)CC3)cc2)c1=O` [POSACONAZOLE] here?
A: 0.125 µg/mL (≈ 0.178 µM)

Q: What about the MIC (Aspergillus fumigatus [2]) of the same compound?
A: 0.5 µg/mL (≈ 0.713 µM)

Q: What about the MIC (Aspergillus fumigatus [3]) of the same compound?
A: 0.25 µg/mL (≈ 0.357 µM)

Q: And the MIC (Aspergillus fumigatus [4])?
A: 0.25 µg/mL (≈ 0.357 µM)

Q: What about the MIC (Aspergillus fumigatus [5]) of the same compound?
A: ≥ 0.5 µg/mL

Q: And the MIC (Aspergillus fumigatus [6])?
A: 0.06 µg/mL (≈ 0.0856 µM)

Q: And the MIC (Aspergillus fumigatus [7])?
A: 0.125 µg/mL (≈ 0.178 µM)

Q: What about the MIC (Aspergillus fumigatus [8]) of the same compound?
A: 0.125 µg/mL (≈ 0.178 µM)

Q: And the MIC (Aspergillus fumigatus [9])?
A: 0.25 µg/mL (≈ 0.357 µM)

Q: What about the MIC (Aspergillus fumigatus [10]) of the same compound?
A: ≤ 0.03 µg/mL

Q: And the MIC (Aspergillus fumigatus [11])?
A: 0.125 µg/mL (≈ 0.178 µM)

Q: And the MIC (Aspergillus fumigatus [12])?
A: 0.25 µg/mL (≈ 0.357 µM)

Q: And the MIC (Aspergillus fumigatus [13])?
A: 0.25 µg/mL (≈ 0.357 µM)

Q: And the MIC (Aspergillus fumigatus [14])?
A: 0.25 µg/mL (≈ 0.357 µM)

Q: And the MIC (Aspergillus fumigatus [15])?
A: ≤ 0.03 µg/mL

Q: What about the MIC (Aspergillus fumigatus [16]) of the same compound?
A: 0.125 µg/mL (≈ 0.178 µM)

Q: What about the MIC (Aspergillus fumigatus [17]) of the same compound?
A: 0.25 µg/mL (≈ 0.357 µM)
